How the values were obtained:
[1] = AUC in rat at 3 mg/kg, po; type: ADME, organism-based; details: in vivo
How it was run: (§1)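 Rats dosed 1 mg/kg iv or 3 mg/kg po; plasma concentration–time profiles give AUC, CL, Vdss, Cmax, Tmax and absolute oral bioavailability; mean and SEM, n = 3.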

[2] = system: Rattus norvegicus; assay: Receptor occupancy at TARP gamma-8 containing AMPA receptor in Sprague-Dawley rat at 10 mg/kg, po administered 30 mins prior to addition of 6-[2-Ethoxyethyl-[4-(2-pyridyl)thiazol-2-yl]amino]-3H-1,3-benzothiazol-2-one measured after 40 mins by […]; type: functional
[3] = system: Rattus norvegicus; assay: Anticonvulsant activity in po dosed Sprague-Dawley rat assessed as inhibition of pentylenetetrazole-induced clonic convulsions at 10 mg/kg administered 30 mins prior to PTZ dosing measured over 30 mins; type: functional
[4] = Volume of distribution at steady state in rat at 1 mg/kg, iv; type: ADME, organism-based; details: in vivo, read-out: Vdss; how it was run: as §1
[5] = Toxicity in po dosed Sprague-Dawley rat assessed as motor impairment by inverted screen test; type: organism-based; details: in vivo
How it was run: (§2)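 Rats given compound orally (10 or 100 mg/kg), scored on inverted screen for motor impairment; plasma exposure measured; ≥4 rats/group, mean ± SEM; TD50 used with PTZ ED50 for protective index.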

[6] = organism: Rattus norvegicus; assay: Potency index, ratio of perampanel ED50 to compound ED50 for inhibition of pentylenetetrazole-induced clonic convulsions in Sprague-Dawley rat; type: functional
[7] = molecular target: T1, Glutamate receptor 1 (Homo sapiens, UniProt P42261); assay: (§3) Antagonist activity at human iGluA1 receptor flop isoform expressed in CHO-S cells coexpressing TARP gamma-8 and human EAAT3 assessed as inhibition of glutamate-induced increase in intracellular calcium levels after 2 mins followed by cyclothiazide/glutamate addition by fluo-4 AM dye based fluorescence imaging plate reader method; type: cell-based
T1 sequence (P42261 whole entry, canonical isoform): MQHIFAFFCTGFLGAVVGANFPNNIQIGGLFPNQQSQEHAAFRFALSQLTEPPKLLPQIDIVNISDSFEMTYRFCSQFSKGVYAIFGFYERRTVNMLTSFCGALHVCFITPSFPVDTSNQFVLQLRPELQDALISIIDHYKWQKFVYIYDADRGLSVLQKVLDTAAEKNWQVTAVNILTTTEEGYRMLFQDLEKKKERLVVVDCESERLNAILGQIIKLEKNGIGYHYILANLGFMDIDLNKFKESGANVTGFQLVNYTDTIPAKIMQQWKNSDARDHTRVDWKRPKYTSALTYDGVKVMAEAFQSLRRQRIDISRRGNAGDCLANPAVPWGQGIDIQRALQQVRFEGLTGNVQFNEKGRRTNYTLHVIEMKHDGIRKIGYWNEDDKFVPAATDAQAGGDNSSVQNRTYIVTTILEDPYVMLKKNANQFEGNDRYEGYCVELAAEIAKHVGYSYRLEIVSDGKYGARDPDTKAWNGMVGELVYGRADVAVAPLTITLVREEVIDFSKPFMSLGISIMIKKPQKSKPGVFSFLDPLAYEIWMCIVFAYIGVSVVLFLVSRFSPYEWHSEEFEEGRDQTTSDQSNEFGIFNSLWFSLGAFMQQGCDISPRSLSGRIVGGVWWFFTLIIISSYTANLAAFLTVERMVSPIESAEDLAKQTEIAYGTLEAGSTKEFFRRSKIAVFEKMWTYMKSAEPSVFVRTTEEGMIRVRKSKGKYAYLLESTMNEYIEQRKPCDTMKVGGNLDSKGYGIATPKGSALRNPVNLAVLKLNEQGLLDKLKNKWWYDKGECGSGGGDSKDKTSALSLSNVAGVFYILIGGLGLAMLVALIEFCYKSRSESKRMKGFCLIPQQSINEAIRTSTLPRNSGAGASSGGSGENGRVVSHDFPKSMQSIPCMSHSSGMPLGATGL
How it was run: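 Transiently transfected CHO-S cells (human GluA1Q flop with TARP γ-8 and human EAAT3, DNA ratio 2:3), frozen, thawed, plated overnight at 37 °C; Fluo-4 AM loading 2 h at 22 °C. Compound added, then 2 min later glutamate (5 μM final); cyclothiazide (20 μM) plus glutamate (45 μM) 2 min after. FLIPR Ca2+ read; inhibition relative to 167 μM nonselective antagonist and buffer baseline; four-parameter logistic IC50; mean ± SEM, n ≥ 2.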

[8] = Oral bioavailability in rat at 3 mg/kg; type: ADME, organism-based; details: in vivo; how it was run: as §1
[9] = system: Rattus norvegicus; assay: Anticonvulsant activity in po dosed Sprague-Dawley rat assessed as inhibition of pentylenetetrazole-induced clonic convulsions administered 30 mins prior to PTZ dosing measured over 30 mins; type: functional
[10] = molecular target: T1, Glutamate receptor 1; assay: Antagonist activity at human iGluA1 receptor flip isoform expressed in CHO-S cells assessed as inhibition of glutamate-induced increase in intracellular calcium levels after 2 mins followed by cyclothiazide/glutamate addition by fluo-4 NW dye based fluorescence imaging plate reader method; type: cell-based
[11] = system: Rattus norvegicus; assay: Receptor occupancy at TARP gamma-8 containing AMPA receptor in Sprague-Dawley rat at 3 mg/kg, po administered 30 mins prior to addition of 6-[2-Ethoxyethyl-[4-(2-pyridyl)thiazol-2-yl]amino]-3H-1,3-benzothiazol-2-one measured after 40 mins by […]; type: functional
[12] = molecular target: T1, Glutamate receptor 1; assay: as §3, with “gamma-2” for “gamma-8 and human EAAT3”; type: cell-based
[13] = system: Plasma; assay: Plasma concentration in Sprague-Dawley rat at 100 mg/kg, po; type: ADME, organism-based; details: in vivo; how it was run: as §2
[14] = Clearance in rat; type: ADME, organism-based; details: in vivo
[15] = system: Rattus norvegicus; assay: Anticonvulsant activity in po dosed Sprague-Dawley rat assessed as inhibition of pentylenetetrazole-induced clonic convulsions at 1 mg/kg administered 30 mins prior to PTZ dosing measured over 30 mins; type: functional
[16] = system: Rattus norvegicus; assay: Receptor occupancy at TARP gamma-8 containing AMPA receptor in Sprague-Dawley rat at 1 mg/kg, po administered 30 mins prior to addition of 6-[2-Ethoxyethyl-[4-(2-pyridyl)thiazol-2-yl]amino]-3H-1,3-benzothiazol-2-one measured after 40 mins by […]; type: functional
[17] = Tmax in rat at 3 mg/kg, po; type: ADME, organism-based; details: in vivo; how it was run: as §1
[18] = system: Plasma; assay: Plasma concentration in Sprague-Dawley rat at 10 mg/kg, po; type: ADME, organism-based; details: in vivo
[19] = system: Brain; assay: Drug uptake in Sprague-Dawley rat brain at 1 mg/kg, po; type: ADME, organism-based; details: in vivo
How it was run: (§4)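 Rats dosed orally 1–30 mg/kg 30 min before iv bolus of non-radiolabelled tracer; brain taken 40 min after tracer; tracer in hippocampus (total binding) and cerebellum (null region) quantified by LC-MS/MS; occupancy by ratio method; brain exposure measured; n = 4 per group, mean ± SEM.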

[20] = system: Rattus norvegicus; assay: Receptor occupancy at TARP gamma-8 containing AMPA receptor in Sprague-Dawley rat at 30 mg/kg, po administered 30 mins prior to addition of 6-[2-Ethoxyethyl-[4-(2-pyridyl)thiazol-2-yl]amino]-3H-1,3-benzothiazol-2-one measured after 40 mins by […]; type: functional
[21] = system: Brain; assay: Drug uptake in Sprague-Dawley rat brain at 10 mg/kg, po; type: ADME, organism-based; details: in vivo; how it was run: as §4
[22] = system: Brain; assay: Drug uptake in Sprague-Dawley rat brain at 30 mg/kg, po; type: ADME, organism-based; details: in vivo; how it was run: as §4
[23] = Clearance in rat at 1 mg/kg, iv; type: ADME, organism-based; details: in vivo; how it was run: as §1
[24] = system: Plasma; assay: Plasma concentration in Sprague-Dawley rat at 30 mg/kg, po; type: ADME, organism-based; details: in vivo
[25] = system: Rattus norvegicus; assay: Protective index, ratio of TD50 for motor impairment to ED50 for inhibition of pentylenetetrazole-induced clonic convulsions in po dosed Sprague-Dawley rat
How it was run: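 PI = inverted screen TD50 divided by PTZ ED50. For the ED50, rats were dosed orally 30 min before PTZ (35 mg/kg, sc), with n = 10 per group. Read-out was % block of clonic convulsions; ED50 given with 95% confidence limits.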

[26] = system: Rattus norvegicus; assay: Anticonvulsant activity in po dosed Sprague-Dawley rat assessed as inhibition of pentylenetetrazole-induced clonic convulsions at 3 mg/kg administered 30 mins prior to PTZ dosing measured over 30 mins; type: functional
[27] = molecular target: T2, Cytochrome P450 1A2 (Homo sapiens, UniProt P05177); assay: Inhibition of human CYP1A2; type: ADME
T2 sequence (P05177 whole entry): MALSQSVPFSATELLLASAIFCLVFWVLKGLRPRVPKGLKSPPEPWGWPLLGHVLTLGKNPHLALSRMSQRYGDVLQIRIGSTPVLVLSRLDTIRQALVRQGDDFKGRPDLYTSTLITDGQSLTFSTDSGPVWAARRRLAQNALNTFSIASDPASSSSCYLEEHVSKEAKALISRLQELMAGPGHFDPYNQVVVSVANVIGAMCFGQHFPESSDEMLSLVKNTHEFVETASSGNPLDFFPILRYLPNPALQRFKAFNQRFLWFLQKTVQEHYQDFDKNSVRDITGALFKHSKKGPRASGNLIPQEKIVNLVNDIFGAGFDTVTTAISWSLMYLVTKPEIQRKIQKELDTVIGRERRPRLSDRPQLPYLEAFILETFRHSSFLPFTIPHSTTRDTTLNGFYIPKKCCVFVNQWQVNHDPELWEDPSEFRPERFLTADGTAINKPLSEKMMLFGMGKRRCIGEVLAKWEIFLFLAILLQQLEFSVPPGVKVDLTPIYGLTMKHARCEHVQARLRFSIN

[28] = system: Brain; assay: Drug uptake in Sprague-Dawley rat brain at 3 mg/kg, po; type: ADME, organism-based; details: in vivo; how it was run: as §4
[29] = system: Plasma; assay: Plasma concentration in Sprague-Dawley rat at 1 mg/kg, po; type: ADME, organism-based; details: in vivo
[30] = system: Plasma; assay: Plasma concentration in Sprague-Dawley rat at 3 mg/kg, po; type: ADME, organism-based; details: in vivo
[31] = AUC in rat at 1 mg/kg, iv; type: ADME, organism-based; details: in vivo; how it was run: as §1
[32] = Cmax in rat at 3 mg/kg, po; type: ADME, organism-based; design: dose 3 mg/kg, route oral; details: in vivo; how it was run: as §1
[33] = system: Rattus norvegicus; assay: Toxicity in Sprague-Dawley rat assessed as motor impairment up to 100 mg/kg, po by inverted screen test; type: organism-based; details: in vivo; how it was run: as §2

AUC [1]: 4220 ng·h/mL
Vd [4]: 1.28 L/kg
IC50 [7]: 0.0653 µM
bioavailability [8]: 97%
IC50 [10]: 83.3 µM
IC50 [12]: 68.5 µM
Cp [13]: 8342 ng/mL
clearance [14]: 11.4 mL/min/kg
Tmax [17]: 1.3 h
Cp [18]: 3360 ng/mL
Drug uptake [19]: 133 ng/g
Drug uptake [21]: 1526 ng/g
Drug uptake [22]: 2400 ng/g
clearance [23]: 11.4 mL/min/kg
Cp [24]: 1780 ng/mL
IC50 [27]: > 10 µM
Drug uptake [28]: 477 ng/g
Cp [29]: 377 ng/mL
Cp [30]: 1269 ng/mL
AUC [31]: 1470 ng·h/mL
Cmax [32]: 628 ng/mL
Structure (SMILES): C[C@@H](c1ccc2[nH]c(=O)sc2c1)c1ccn(-c2ccc(OCCO)cn2)n1
Occ [2]: 68%
inhibition in vivo at 10 mg/kg [3]: 100%
TD50 [5]: 3.8 mg/kg
Ratio ED50 [6]: 10
ED50 [9]: 1.7 mg/kg
inhibition [9]: Dose-dependent effect
Occ [11]: 69%
inhibition in vivo at 1 mg/kg [15]: 40%
Occ [16]: 45%
Occ [20]: 96%
Ratio TD50/ED50 [25]: >58
inhibition in vivo at 3 mg/kg [26]: 80%
Activity [33]: Non-toxic

Reference: ChEMBL document CHEMBL3822422, “Discovery of the First α-Amino-3-hydroxy-5-methyl-4-isoxazolepropionic Acid (AMPA) Receptor Antagonist Dependent upon Transmembrane AMPA Receptor Regulatory Protein (TARP) γ-8” (J Med Chem, 2016)
